Values belong to the substance of their own block, whether it stands above or below them.
Tests used:
[1] = organism: Rattus norvegicus; assay: (§1) The compound was tested for the plasma binding in rat; assay type: ADME, organism-based
[2] = Plasma protein binding (human); assay type: ADME, cell-free
Procedure, shortened: (§2)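 Test substance (0.02 mL) was added to 1.0 mL of heparinized fresh human plasma and incubated about 15 min. Duplicate samples were passed through Sephadex G-25 desalting columns by centrifugation. Eluate and gel were γ-counted for 1 min or to 1% σ error. % bound = net cpm eluate / net cpm (eluate + gel) × 100.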

[3] = tested on: Rattus norvegicus; assay: Biodistribution of compound in rat blood after 5 min of administration.; assay type: ADME, organism-based; conditions: in vivo
Procedure, shortened: (§3)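 Female Sprague-Dawley rats (150–200 g) received the complex in normal saline (~12.5 μCi/mL) through a lateral tail vein at ~25 μCi/kg. Rats were killed by cervical dislocation 5 min after injection. Tissues were washed with saline, blotted, weighed and γ-counted to give percent injected dose/g tissue.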

[4] = tested on: Rattus norvegicus; assay: Biodistribution of compound in rat heart after 5 min of administration.; assay type: ADME, organism-based; conditions: in vivo; procedure, shortened: as §3
[5] = tested on: Rattus norvegicus; assay: Biodistribution of compound in rat kidney after 5 min of administration.; assay type: ADME, organism-based; conditions: in vivo; procedure, shortened: as §3
[6] = tested on: Rattus norvegicus; assay: Biodistribution of compound in rat lung after 5 min of administration.; assay type: ADME, organism-based; conditions: in vivo; procedure, shortened: as §3
[7] = (§4) Biodistribution of compound in rat muscle after 5 min of administration.; assay type: ADME, organism-based, Muscle tissue; conditions: in vivo; procedure, shortened: as §3
[8] = tested on: Rattus norvegicus; assay: Biodistribution of compound in rat brain after 5 min of administration; assay type: ADME, organism-based; conditions: in vivo
[9] = tested on: Rattus norvegicus; assay: Biodistribution of compound in rat liver after 5 min of administration.; assay type: ADME, organism-based; conditions: in vivo; procedure, shortened: as §3
[10] = tested on: Rattus norvegicus; assay: as §4; assay type: ADME, organism-based, Muscle tissue; conditions: in vivo; procedure, shortened: as §3
[11] = organism: Homo sapiens; assay: The compound was tested for the plasma binding in human.; assay type: functional; procedure, shortened: as §2
[12] = organism: Rattus norvegicus; assay: as §1; assay type: functional
Procedure, shortened: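 Plasma protein binding was measured in rat plasma samples collected during the rat biodistribution studies, after tail vein injection of the 99mTc complex in saline (~25 μCi/kg).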

Substance: BIS(HEXAMETHYLBENZENE)TECHNETIUM
- Plasma binding [1]: 57%
- Plasma binding [2]: 72%
- Dose/g [3]: 0.16%
- Dose/g [4]: 3%
- Dose/g [5]: 6.2%
- Dose/g [6]: 1.2%
- Dose/g [7]: 0.55%
- Dose/g [8]: 0.03%
- Dose/g [9]: 0.79%

Substance: BIS(TETRAHYDROACENAPHTHENE) TECHNETIUM
- Plasma binding [1]: 27%
- Plasma binding [2]: 90%
- Dose/g [3]: 0.23%
- Dose/g [4]: 4%
- Dose/g [5]: 6%
- Dose/g [6]: 1.4%
- Dose/g [10]: 0.82%
- Dose/g [9]: 0.45%

Substance: Bis(1,2,3,4-tetramethylbenzene)technetium
- Plasma binding [1]: 22%
- Plasma binding [2]: 46%
- Dose/g [3]: 0.094%
- Dose/g [4]: 2.4%
- Dose/g [5]: 8.2%
- Dose/g [6]: 1.1%
- Dose/g [10]: 0.66%
- Dose/g [9]: 0.73%

Substance: Bis(4,6-dimethylindane)technetium
- Plasma binding [1]: 54%
- Plasma binding [2]: 57%
- Dose/g [3]: 0.12%
- Dose/g [4]: 3.6%
- Dose/g [5]: 8.4%
- Dose/g [6]: 1.4%
- Dose/g [7]: 0.42%
- Dose/g [8]: 0.03%
- Dose/g [9]: 0.66%

Substance: Bis(1,2,4,5-tetramethylbenzene)technetium
- Plasma binding [1]: 18%
- Plasma binding [2]: 42%
- Dose/g [3]: 0.28%
- Dose/g [4]: 2.3%
- Dose/g [5]: 9.8%
- Dose/g [6]: 1.3%
- Dose/g [7]: 0.72%
- Dose/g [8]: 0.02%
- Dose/g [9]: 0.9%

Substance: Bis(1,2,3,4,5,6,7,8-octahydroanthracene)technetium
- Plasma binding [1]: 32%
- Plasma binding [2]: 35%
- Dose/g [3]: 0.16%
- Dose/g [4]: 1.8%
- Dose/g [5]: 9.1%
- Dose/g [6]: 0.9%
- Dose/g [7]: 0.48%
- Dose/g [8]: 0.02%
- Dose/g [9]: 0.79%

Substance: Bis(1,1,4,6,7-pentamethylindane)technetium
- Plasma binding [1]: 81%
- Plasma binding [2]: 95%
- Dose/g [3]: 0.49%
- Dose/g [4]: 3.3%
- Dose/g [5]: 5%
- Dose/g [6]: 2.5%
- Dose/g [7]: 0.56%
- Dose/g [8]: 0.06%
- Dose/g [9]: 1.2%

Substance: Bis(1,3,5-tri-tert-butylbenzene)technetium
- Plasma binding [1]: 60%
- Plasma binding [2]: 81%
- Dose/g [3]: 0.49%
- Dose/g [4]: 1%
- Dose/g [5]: 8%
- Dose/g [6]: 1.3%
- Dose/g [7]: 0.38%
- Dose/g [8]: 0.04%
- Dose/g [9]: 2%

Substance: Bis(1,2,3,5-tetramethylbenzene)technetium
- PPB [11]: 36%
- PPB [12]: 21%

Substance: Bis(toluene)technetium
- PPB [11]: 11%
- PPB [12]: 8.9%

Substance: Bis(1,2-diethylbenzene)technetium
- Plasma binding [1]: 21%
- Plasma binding [2]: 84%
- Dose/g [3]: 0.1%
- Dose/g [4]: 3%
- Dose/g [5]: 7.8%
- Dose/g [6]: 1.3%
- Dose/g [7]: 0.58%
- Dose/g [8]: 0.03%
- Dose/g [9]: 0.62%

Substance: Bis(1,2,3,4-tetrahydronaphthalene)technetium
- Plasma binding [1]: 5.8%
- Plasma binding [2]: 51%
- Dose/g [3]: 0.24%
- Dose/g [4]: 2.6%
- Dose/g [5]: 9.1%
- Dose/g [6]: 1%
- Dose/g [10]: 0.51%
- Dose/g [9]: 0.65%

Substance: BIS(PENTAMETHYLBENZENE) TECHNETIUM
- Plasma binding [1]: 57%
- Plasma binding [2]: 55%
- Dose/g [3]: 0.14%
- Dose/g [4]: 3.5%
- Dose/g [5]: 5.5%
- Dose/g [6]: 1.6%
- Dose/g [7]: 0.66%
- Dose/g [8]: 0.02%
- Dose/g [9]: 0.45%

Substance: BIS(INDAN)TECHNETIUM
- Plasma binding [1]: 6.8%
- Plasma binding [2]: 17%
- Dose/g [3]: 0.077%
- Dose/g [4]: 1.1%
- Dose/g [5]: 11%
- Dose/g [6]: 0.98%
- Dose/g [10]: 0.23%
- Dose/g [9]: 1.7%

The next lines start with the values.

- Plasma binding [1]: 19%
- Plasma binding [2]: 64%
- Dose/g [3]: 0.09%
- Dose/g [4]: 2.8%
- Dose/g [5]: 5.1%
- Dose/g [6]: 1.2%
- Dose/g [7]: 0.64%
- Dose/g [8]: 0.03%
- Dose/g [9]: 0.46%
Substance: Bis(1,3-diethylbenzene)technetium

- Plasma binding [1]: 34%
- Plasma binding [2]: 84%
- Dose/g [3]: 0.16%
- Dose/g [4]: 2.6%
- Dose/g [5]: 12%
- Dose/g [6]: 1%
- Dose/g [7]: 0.55%
- Dose/g [8]: 0.02%
- Dose/g [9]: 1%
Substance: BIS(DODECAHYDROTRIPHENYLENE) TECHNETIUM

- PPB [11]: 11%
- PPB [12]: 8.9%
Substance: BIS(TOLUENE)TECHNETIUM

- Plasma binding [1]: 50%
- Plasma binding [2]: 84%
- Dose/g [3]: 0.4%
- Dose/g [4]: 1.3%
- Dose/g [5]: 10%
- Dose/g [6]: 5.7%
- Dose/g [7]: 0.33%
- Dose/g [8]: 0.06%
- Dose/g [9]: 8.4%
Substance: BIS(HEXAETHYLBENZENE) TECHNETIUM

- Plasma binding [1]: 48%
- Plasma binding [2]: 83%
- Dose/g [3]: 0.24%
- Dose/g [4]: 2.8%
- Dose/g [5]: 7.3%
- Dose/g [6]: 1.1%
- Dose/g [7]: 0.63%
- Dose/g [8]: 0.04%
- Dose/g [9]: 1.4%
Substance: Bis(1,3,5-triethylbenzene)technetium

- Plasma binding [1]: 27%
- Plasma binding [2]: 75%
- Dose/g [3]: 0.16%
- Dose/g [4]: 2.5%
- Dose/g [5]: 5%
- Dose/g [6]: 1.1%
- Dose/g [10]: 0.56%
- Dose/g [9]: 0.42%
Substance: Bis(1-methyl-(2-propyl)benzene)technetium

- Plasma binding [1]: 75%
- Plasma binding [2]: 94%
- Dose/g [3]: 0.35%
- Dose/g [4]: 3.4%
- Dose/g [5]: 6.4%
- Dose/g [6]: 1.5%
- Dose/g [7]: 0.66%
- Dose/g [8]: 0.04%
- Dose/g [9]: 0.73%
Substance: Bis(1,1,4,6-tetramethylindane)technetium

- Plasma binding [1]: 16%
- Plasma binding [2]: 60%
- Dose/g [3]: 0.13%
- Dose/g [4]: 3.8%
- Dose/g [5]: 5.4%
- Dose/g [6]: 1.4%
- Dose/g [7]: 0.66%
- Dose/g [8]: 0.03%
- Dose/g [9]: 0.58%
Substance: Bis(1,4-diethylbenzene)technetium

- Plasma binding [1]: 18%
- Plasma binding [2]: 80%
- Dose/g [3]: 0.18%
- Dose/g [4]: 3.2%
- Dose/g [5]: 6.5%
- Dose/g [6]: 1.3%
- Dose/g [10]: 0.7%
- Dose/g [9]: 0.38%
Substance: Bis(5-isopropyl-m-xylene)technetium

- Plasma binding [1]: 23%
- Plasma binding [2]: 27%
- Dose/g [3]: 0.09%
- Dose/g [4]: 1.5%
- Dose/g [5]: 9.3%
- Dose/g [6]: 1%
- Dose/g [7]: 0.49%
- Dose/g [8]: 0.02%
- Dose/g [9]: 1%
Substance: BIS(TRINDAN) TECHNETIUM

Reference: ChEMBL document CHEMBL1125797, “Synthesis, characterization and myocardial uptake of cationic bis(arene)technetium(I) complexes” (J Med Chem, 1991)
